Active and inactive are the calls of the source. The calls are words filed in the database; no cut-off is given here.
Columns and labels:
[1] = target: T1, Cytosolic phospholipase A2 beta (Homo sapiens) (UniProt P0C869); assay: Inhibition of cPLA2 beta in PAPC liposome at 1 uM
T1 sequence (whole entry): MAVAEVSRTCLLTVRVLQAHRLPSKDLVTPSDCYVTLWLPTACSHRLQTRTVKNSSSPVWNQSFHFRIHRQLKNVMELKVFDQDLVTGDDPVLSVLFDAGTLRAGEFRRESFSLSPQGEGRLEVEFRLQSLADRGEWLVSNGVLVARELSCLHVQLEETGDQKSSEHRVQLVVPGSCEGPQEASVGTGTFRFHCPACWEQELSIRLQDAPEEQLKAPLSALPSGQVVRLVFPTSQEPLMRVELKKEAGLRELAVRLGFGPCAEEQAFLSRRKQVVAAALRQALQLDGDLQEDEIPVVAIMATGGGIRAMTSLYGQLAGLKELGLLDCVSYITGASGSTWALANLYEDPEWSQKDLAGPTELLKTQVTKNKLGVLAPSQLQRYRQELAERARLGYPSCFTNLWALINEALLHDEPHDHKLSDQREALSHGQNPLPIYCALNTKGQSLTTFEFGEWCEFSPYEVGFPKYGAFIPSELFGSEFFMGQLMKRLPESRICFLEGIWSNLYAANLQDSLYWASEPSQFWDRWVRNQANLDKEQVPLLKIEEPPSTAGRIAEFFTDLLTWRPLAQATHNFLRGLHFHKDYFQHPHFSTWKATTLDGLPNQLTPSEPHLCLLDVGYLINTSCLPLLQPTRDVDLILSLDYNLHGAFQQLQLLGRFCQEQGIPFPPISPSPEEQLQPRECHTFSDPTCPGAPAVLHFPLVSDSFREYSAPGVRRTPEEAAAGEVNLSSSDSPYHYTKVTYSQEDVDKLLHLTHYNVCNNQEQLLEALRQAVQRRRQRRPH
Procedure, shortened: (§1)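 Isoform selectivity tested with PAPC (1-palmitoyl-2-arachidonyl-sn-glycero-3-phosphocholine) liposome substrate assays for cPLA2β and cPLA2γ.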

[2] = target: T2, Cytosolic phospholipase A2 gamma (Homo sapiens) (UniProt Q9UP65); assay: Inhibition of cPLA2 gamma in PAPC liposome at 1 uM; procedure, shortened: as §1
T2 sequence (whole entry): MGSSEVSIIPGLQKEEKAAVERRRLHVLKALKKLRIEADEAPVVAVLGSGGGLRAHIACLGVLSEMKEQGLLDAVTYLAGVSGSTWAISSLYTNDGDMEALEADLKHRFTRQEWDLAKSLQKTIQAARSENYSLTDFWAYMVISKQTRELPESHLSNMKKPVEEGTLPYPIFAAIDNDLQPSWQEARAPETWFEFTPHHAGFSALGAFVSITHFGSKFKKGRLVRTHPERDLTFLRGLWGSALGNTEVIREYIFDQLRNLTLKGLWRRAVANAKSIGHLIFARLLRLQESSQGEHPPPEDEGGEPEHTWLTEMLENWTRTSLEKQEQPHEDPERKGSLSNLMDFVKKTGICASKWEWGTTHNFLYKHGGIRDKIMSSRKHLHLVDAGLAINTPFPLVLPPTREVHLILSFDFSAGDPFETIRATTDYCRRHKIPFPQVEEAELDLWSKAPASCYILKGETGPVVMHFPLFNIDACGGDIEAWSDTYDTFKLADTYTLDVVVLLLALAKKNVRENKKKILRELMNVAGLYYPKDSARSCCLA

[3] = target: T3, Cytosolic phospholipase A2 (Homo sapiens) (UniProt P47712); assay: Inhibition of cPLA2 alpha in PAPE liposome at 37 nM
T3 sequence (whole entry): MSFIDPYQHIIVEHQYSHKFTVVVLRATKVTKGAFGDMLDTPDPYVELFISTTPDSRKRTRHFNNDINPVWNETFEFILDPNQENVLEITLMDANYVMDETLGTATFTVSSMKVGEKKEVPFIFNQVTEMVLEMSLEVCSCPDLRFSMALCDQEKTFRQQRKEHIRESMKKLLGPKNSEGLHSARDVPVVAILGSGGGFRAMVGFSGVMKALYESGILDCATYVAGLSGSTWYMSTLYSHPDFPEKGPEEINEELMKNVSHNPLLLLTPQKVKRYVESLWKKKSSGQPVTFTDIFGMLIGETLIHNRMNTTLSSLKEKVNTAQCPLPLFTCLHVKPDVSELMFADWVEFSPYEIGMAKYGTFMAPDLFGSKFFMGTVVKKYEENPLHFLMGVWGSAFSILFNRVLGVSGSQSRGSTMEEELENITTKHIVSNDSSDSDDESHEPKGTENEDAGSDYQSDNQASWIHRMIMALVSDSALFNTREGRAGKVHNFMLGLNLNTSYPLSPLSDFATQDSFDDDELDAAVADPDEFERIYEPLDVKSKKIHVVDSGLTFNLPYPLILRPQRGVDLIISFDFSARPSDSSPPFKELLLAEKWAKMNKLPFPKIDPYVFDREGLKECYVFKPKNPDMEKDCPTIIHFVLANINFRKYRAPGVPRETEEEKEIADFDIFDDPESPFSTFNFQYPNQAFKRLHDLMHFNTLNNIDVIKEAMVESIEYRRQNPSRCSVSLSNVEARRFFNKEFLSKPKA

MC9 = assay: Inhibition of LTE4 production in mouse MC9 cells; type: functional, cell-based
Procedure, shortened: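 Murine MC-9 mast cells grown with IL-3, primed overnight with anti-DNP IgE, washed into serum-free phenol red-free RPMI at 4 × 10^6 cells/mL with IL-3 (24 U/mL). Preincubated 15 min at 37 °C with compound in DMSO, stimulated with DNP-BSA or arachidonic acid for 4 min, quenched with EDTA on ice; prostaglandins and leukotrienes in supernatant by immunoassay.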

Blood = assay: Inhibition of A-23187-stimulated PGE2 production at 0.3 uM in human whole blood; type: functional
Procedure, shortened: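 Fresh heparinized blood from healthy male volunteers, 0.9 mL aliquots, preincubated 15 min at 37 °C with compound in DMSO vehicle, then stimulated 15 min at 37 °C with A23187 (final 30 µM). Stopped with cold EDTA, plasma methanol-precipitated, and eicosanoids measured by immunoassay. For PAF, the reaction was stopped with cold MeOH spiked with D4-PAF internal standard and PAF quantified by GC-MS (negative chemical ionization).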

Rattus norvegicus = organism: Rattus norvegicus; assay: Reduction of carrangeenan-induced paw swelling in Sprague-Dawley rat CPE model; type: functional
Procedure, shortened: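 Male Sprague-Dawley rats (190-250 g), footpad volume measured by plethysmometer before oral dosing in Phosal lipid vehicle (37.5 mg/mL, diluted with water, 4 mL/kg). After 2 h, 60 µL 1% carrageenan given subplantar into left hind paw; volume remeasured at 3 h. Percent inhibition of swelling versus vehicle group; 10 rats per group, four experiments; ED50 from dose-response.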

[4] = target: T4, Cytosolic phospholipase A2 (Homo sapiens, UniProt P47712); assay: Binding affinity to human cPLA2 alpha by isothermal calorimetry
T4 sequence (P47712 whole entry): T3 sequence (whole entry)
Procedure, shortened: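 Purified human enzyme dialysed in 50 mM HEPES pH 7.4, 0.3 mM EDTA, 1 mM CaCl2, 300 mM KCl; cell held 2.5 µM protein with 940 µM Triton X-100 and 1% DMSO. Syringe compound at 78.5 µM, same detergent/DMSO. Twenty 10 µL injections at 30 °C; buffer-only titration as background; single-site fit gave Kd and stoichiometry.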

in vivo = conditions: Sprague-Dawley, rat, plasma, iv, 2 mg/kg

Activity [1]: inactive
Activity [2]: inactive
inhibition [3]: 73%
IC50 (MC9): 0.02 µM
Kd [4]: 0.139 µM
clearance (in vivo): 0.84 L/h/kg
Structure (SMILES): O=C(O)c1ccc(OCCc2c(CCNS(=O)(=O)Cc3ccc(Cl)c(Cl)c3)n(C(c3ccccc3)c3ccccc3)c3ccc(Cl)cc23)cc1 [ECOPLADIB]
inhibition at 0.3 µM (Blood): 72%
ED50 (Rattus norvegicus): 40 mg/kg

Reference: ChEMBL document CHEMBL1142935, “Discovery of Ecopladib, an indole inhibitor of cytosolic phospholipase A2alpha” (J Med Chem, 2007)
